Runt-CBFb FRET: Runt domain-CBFb interaction inhibition | Cerulean-Runt/Venus-CBFb FRET ratio 530/480, 1 h | inhibition, % at 20 µM | 220,000 tested, 0.46% active;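 active = inhibition over about 50% at 20 µM in the single-dose screen, limit read from the data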;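 note: 0% = DMSO wells and 100% = excess unlabeled CBFb competitor control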
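System: Cerulean-labeled Runt domain protein | Quantity: 100 nM of each labeled protein | Schedule: 1 h compound exposure, room temperature | Detection: Fluorescence energy transfer, 422 nm excitation, 530/480 nm emission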
Vif inh: blocks HIV Vif function; HEK293T cells, Vif self-association by quenched fluorescence, imaging, 24 h; inhibition, % at 7.49 µM; 340,000 tested, 0.35% active; AID 602346; in the data active = inhibition above about 50%, passing the limit was not always enough; inconclusive = no clear call, values can overlap the other calls; inactive = below about 31%
RanGTP-Imp inh: disruptors of Ran-importin-beta complex formation – biochemical, FRET, CFP-Ran, YFP-importin-beta, homogeneous, primary screen | cell-free CFP-Ran/YFP-importin-beta FRET ratio | inhibition, % (test concentration not listed) | 300,000 tested, 1.1% active;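 active = more than half of the replicate wells show a fall in the fluorescence ratio signal beyond about 16%, limit read from the data, passing the limit was not always enough; inconclusive = exactly half of the replicate wells pass the set limit; inactive = fewer than half of replicates pass the limit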;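 note: 0% = DMSO wells and 100% = Ran loaded with GDP instead of GTP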
Rce1 inhib: yeast Ras-converting enzyme inhibition. Q03530. yeast membranes, quenched prenylated peptide cleavage fluorescence. calls only. 290,000 tested, 0.27% active. AID 2563;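 active = fall in fluorescence gain of 50% or more versus controls, with final raw signal at or below 3038400; inconclusive = same 50% fall but final raw signal above 3038400; inactive = fall in fluorescence gain under 50%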;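 note: plate controls were neutral control wells for no effect and wells lacking membranes for full effect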
Target sequence (Q03530 whole entry, looked up): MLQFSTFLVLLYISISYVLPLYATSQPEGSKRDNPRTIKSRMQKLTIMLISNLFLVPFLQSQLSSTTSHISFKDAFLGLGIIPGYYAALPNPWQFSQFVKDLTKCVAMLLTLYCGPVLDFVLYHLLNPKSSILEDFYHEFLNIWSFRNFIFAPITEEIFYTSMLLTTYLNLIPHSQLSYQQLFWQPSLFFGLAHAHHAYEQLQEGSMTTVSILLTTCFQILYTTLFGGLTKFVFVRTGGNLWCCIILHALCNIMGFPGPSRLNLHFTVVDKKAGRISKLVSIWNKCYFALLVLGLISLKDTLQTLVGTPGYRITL
Runt-SMMHC FRET: blocks binding of human RUNX1 Runt domain to CBFb-SMMHC; Q01196+Q13951; Cerulean-Runt/Venus-CBFb-SMMHC FRET ratio 530/480, 1 h; inhibition, % at 20 µM; AID 1434; 220,000 tested, 0.74% active;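 active = mean inhibition across duplicate retests at 20 µM reaching about 50%, limit read from the data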;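 note: 0% = DMSO wells and 100% = wells with excess untagged CBFb-SMMHC; inhibitors lower the FRET ratio by blocking Runt binding to CBFb-SMMHC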
YIC FRET counter: counter-screen YIC FRET for RanGTP-importin-beta inhibitors. shares compounds with RanGTP-Imp inh. Purified YIC probe, intramolecular FRET ratio YFP/CFP. IC50, µM. 1,000 tested, 40% active;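 active = fitted half-maximal inhibitory concentration no more than tenfold above the top dose tested; inconclusive = flat fit with 30 to 70% activity, or poor fit; inactive = half-maximal concentration beyond tenfold above the top dose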
Starred values were filed as active, the others as inactive; i = inactive; ? = inconclusive; · = not tested or not shown; + = active, no number. The list is not random: actives were taken first. Their share in the collection is about 1.7%.

SMILES	Runt-CBFb FRET	Vif inh	RanGTP-Imp inh	Rce1 inhib	Runt-SMMHC FRET	YIC FRET counter
COc1ccc(S(=O)(=O)N2CCCCCC2)cc1NC(=O)CN1C(=O)CNC1=O	·	5.4	·	·	·	·
O=C(NCCS(=O)(=O)NCC1CCCO1)c1ccccc1 (stereo unspecified)	·	-7.7	?	i	·	·
CN1CCc2c(sc3c2c(=O)n(-c2cccc(Cl)c2)c2nncn32)C1	·	-3.3	10.4	i	·	·
Oc1c(C=Nc2ccccc2)sc2ccccc12	·	-6.0	16.3*	i	·	7.57*
CCOC(=O)CSc1ccc(C(=O)NCCN2CCOCC2)cc1[N+](=O)[O-]	·	-9.8	5.1	i	·	·
CCOC(=O)/C(C#N)=C/c1c(Oc2cc(C)cc(C)c2)nc2ccccn2c1=O	-0.2	-2.4	3.4	i	4.3	·
CCc1ccc(CNc2ccc3c(c2)ncn3CC)cc1	·	-4.6	17.5*	i	·	>50
Cc1ccc(C2C(C#N)=C(N)N(c3cccnc3)C3=C2C(=O)CCC3)c(C)c1 (stereo unspecified)	4.5	2.9	29.6*	i	-0.8	>50
COc1ccc(OC)c(S(=O)(=O)N(C)CC(=O)N2CCCCC2)c1	·	-3.3	2.0	i	·	·
CCc1ccc2[nH]c(=O)c(CN(Cc3ccccc3)C(=O)Nc3ccccc3OC)cc2c1	2.8	-15.4	3.9	i	5.4	·
CC(C)Sc1nc(N2CCOCC2)c2c(c1C#N)CC(C)(C)N(C)C2	36.4	-11.2	27.3*	i	79.2*	39.3*
Cc1noc(C)c1C(=O)Nc1sc2c(c1C(N)=O)CCC2	-0.9	-4.4	25.7*	i	-2.0	>50
O=C1C(=O)N(CCS(=O)(=O)c2ccccc2)c2ccc(Cl)cc21	·	2.5	39.0*	i	·	>50
O=C(CCN1C(=O)c2cccc3cccc(c23)C1=O)Nc1ccccc1	-2.7	-5.6	-0.5	i	1.1	·
O=C1OCC2=C1C(c1ccc(F)cc1)c1cc3c(cc1N2)OCO3 (stereo unspecified)	-0.8	33.2	·	·	2.0	·
CCOC(=O)c1ccccc1NC(=O)COC(=O)C(CCSC)NC(=O)COc1ccccc1 (stereo unspecified)	·	-12.9	24.3*	i	·	>50
COc1ccccc1NC(=O)c1ccc2nc(C)c(C)nc2c1	·	0.4	5.6	i	·	·
CN(CCOc1ccccc1)CC(=O)Nc1ccc(Cl)cc1[N+](=O)[O-]	-3.0	-0.7	35.2*	i	-98.8	>50
O=C(Cn1c(=O)cnc2ccccc21)Nc1cccc(S(=O)(=O)N2CCCCC2)c1	·	-7.7	·	·	·	·
C[C@@H]1CN([C@@H](C)CO)C(=O)c2cc(NS(C)(=O)=O)ccc2O[C@@H](C)CCCCO[C@H]1CN(C)C(=O)Cc1ccccc1	·	·	·	·	·	>50
CCN(Cc1ccccc1)C(=O)CN1C(=O)NC(CC)(c2ccc(F)cc2)C1=O (stereo unspecified)	·	2.8	23.5*	i	·	>50
Cc1ccc(OCC(=O)NCCNC(=O)c2ccc(C)nc2)cc1	·	?	20.9*	i	·	>50
COc1ccc(C(=O)/C=C/Nc2ccc(S(=O)(=O)Nc3cc(OC)nc(OC)n3)cc2)c(OC)c1	·	5.7	9.4	i	·	·
Cc1ccc(N=Cc2cc3c(cc2[N+](=O)[O-])OCO3)cc1[N+](=O)[O-]	·	-2.7	20.4*	i	·	>50
CCOc1ccc(C)cc1S(=O)(=O)Nc1ccc(Cl)cn1	-1.8	-15.3	18.6*	i	3.4	>50
SMILES	Runt-CBFb FRET	Vif inh	RanGTP-Imp inh	Rce1 inhib	Runt-SMMHC FRET	YIC FRET counter
CCN(C(=O)CSc1nc2ccccc2c(=O)n1Cc1ccc(C)cc1)C1CCS(=O)(=O)C1 (stereo unspecified)	·	-3.7	-2.3	i	·	·
N#C/C(=C\c1ccc(-c2ccc(F)cc2)o1)C(=O)Nc1nc(-c2cccs2)cs1	-8.8	-1.6	18.6*	i	-31.7	>50
CC(CC(F)(F)F)N1CCC(n2nccc2NC(=O)CCOc2ccccc2)CC1 (stereo unspecified)	·	-0.1	26.5*	i	·	>50
Cc1nn(C)c(N)c1[N+](=O)[O-]	-0.1	-0.4	-2.6	i	-8.2	·
CCOC(=O)N1CCN(c2cc(=O)n(C3CCCCC3)c(=O)[nH]2)CC1	5.0	-26.6	18.8*	i	-0.6	>50
COC(=O)C1=CN(c2ccc(OC)cc2)C=C(C(=O)OC)C1c1cccc(F)c1	·	7.3	17.5*	i	·	7.51*
CCC(=O)Nc1ccc(C(=O)COC(=O)c2sc(C)nc2C)cc1	·	-0.4	·	·	·	·
CCN(CC)CCNC(=O)c1cc2c(-c3ccc(Cl)cc3)nn(C)c2s1	1.1	-5.8	-0.8	i	0.9	·
CN1CCN(C(=O)c2cc3nc(-c4ccccc4)cc(C(F)(F)F)n3n2)CC1	-2.6	-1.3	21.7*	i	1.7	>50
c1cc(-c2nnc(-c3ccncc3)o2)ccn1	-0.6	4.8	2.7	i	-0.2	·
CC(C)n1nccc1NC(=O)COC(=O)c1ccc(NC(N)=O)cc1	·	26.8	·	·	·	·
O=C(O)Cn1cc(/C=C2/SC(=O)N(CC(=O)N3CCCCCC3)C2=O)c2ccccc21	8.0	·	17.0*	·	27.1	>50
N#C/C(=C(\O)c1ccco1)c1ccccn1	-0.3	7.1	-1.6	i	-6.5	·
Cc1nn(C(=O)c2ccco2)c(C)c1CN1C(=O)c2ccccc2C1=O	-1.0	2.3	19.8*	i	-8.4	>50
O=C(CSc1nnc(CNc2ccc(F)cc2)n1CC1CCCO1)N1CCOCC1 (stereo unspecified)	·	-4.4	-2.5	i	·	·
COc1ccccc1C(=O)Nc1ccc(OCC(=O)N2CC(C)OC(C)C2)cc1 (stereo unspecified)	·	16.1	·	·	·	·
CCc1nnc(NC(=O)c2c(C)nn(-c3ccccc3)c2Cl)s1	-1.5	0.9	20.1*	i	-1.1	>50
CCOc1ccc(N2C(=O)C3C4C=CC(CC4)C3C2=O)c([N+](=O)[O-])c1 (stereo unspecified)	1.4	-4.6	19.8*	i	1.2	>50
CCCN(CCC)CCCNC(=O)c1cc2c(-c3ccc(OC)c(OC)c3)nn(C)c2s1	·	3.2	-0.5	i	·	·
Cc1cccc(NC(=O)c2cc3c(s2)-c2c(C)cccc2OC3)n1	-18.2	21.5	29.7*	i	61.4	7.29*
CC(C)SCC(=O)Nc1ncc2c(n1)-c1ccccc1CC2	6.6	-3.9	18.4*	i	17.6	3.48*
N#Cc1cc2cc3c(cc2nc1N1CCOCC1)OCO3	96.9*	2.8	38.5*	i	108.7*	9.02*
COc1ccc(C2C3=C(CCCC3=O)N(CC(=O)O)C3=C2C(=O)CCC3)cc1Br	·	6.4	·	·	·	·
Cc1cc2oc3cc(NCCC4CCCN4C)ccc3c(=O)c2cc1C (stereo unspecified)	·	-3.6	31.1*	i	·	8.89*
CCN(CC)C(=O)Oc1ccc2c(c1)O/C(=C\c1ccco1)C2=O	·	5.7	18.2*	i	·	8.16*

Source: PubChem BioAssay
